ChEMBL document CHEMBL1914368, “Imidazo[1,5-a]quinoxalines as irreversible BTK inhibitors for the treatment of rheumatoid arthritis” (Bioorg Med Chem Lett, 2011)

Legend:
[1] = target: T1, Tyrosine-protein kinase BTK (Homo sapiens, UniProt Q06187); test: Inhibition of human full-length BTK expressed in Sf9 cells using FAM-Srctide peptide as substrate after 60 mins by TR-FRET Assay
[2] = target: T2, Tyrosine-protein kinase Lyn (Homo sapiens, UniProt P07948); test: Inhibition of LYN-A expressed in Sf9 cells after 60 mins by TR-FRET Assay
[3] = Inhibition of anti-IgM-stimulated human B cell proliferation assessed as [3H]thymidine incorporation preincubated for 30 mins measured after 3 days; assay type: functional, cell-based
[4] = target: T3, Aryl hydrocarbon receptor (Mus musculus, UniProt P30561); test: Agonist activity at Ah receptor in genetically engineered mouse cells expressing firefly luciferase gene by CALUX transactivational assay; assay type: functional
T3 sequence (P30561 whole entry): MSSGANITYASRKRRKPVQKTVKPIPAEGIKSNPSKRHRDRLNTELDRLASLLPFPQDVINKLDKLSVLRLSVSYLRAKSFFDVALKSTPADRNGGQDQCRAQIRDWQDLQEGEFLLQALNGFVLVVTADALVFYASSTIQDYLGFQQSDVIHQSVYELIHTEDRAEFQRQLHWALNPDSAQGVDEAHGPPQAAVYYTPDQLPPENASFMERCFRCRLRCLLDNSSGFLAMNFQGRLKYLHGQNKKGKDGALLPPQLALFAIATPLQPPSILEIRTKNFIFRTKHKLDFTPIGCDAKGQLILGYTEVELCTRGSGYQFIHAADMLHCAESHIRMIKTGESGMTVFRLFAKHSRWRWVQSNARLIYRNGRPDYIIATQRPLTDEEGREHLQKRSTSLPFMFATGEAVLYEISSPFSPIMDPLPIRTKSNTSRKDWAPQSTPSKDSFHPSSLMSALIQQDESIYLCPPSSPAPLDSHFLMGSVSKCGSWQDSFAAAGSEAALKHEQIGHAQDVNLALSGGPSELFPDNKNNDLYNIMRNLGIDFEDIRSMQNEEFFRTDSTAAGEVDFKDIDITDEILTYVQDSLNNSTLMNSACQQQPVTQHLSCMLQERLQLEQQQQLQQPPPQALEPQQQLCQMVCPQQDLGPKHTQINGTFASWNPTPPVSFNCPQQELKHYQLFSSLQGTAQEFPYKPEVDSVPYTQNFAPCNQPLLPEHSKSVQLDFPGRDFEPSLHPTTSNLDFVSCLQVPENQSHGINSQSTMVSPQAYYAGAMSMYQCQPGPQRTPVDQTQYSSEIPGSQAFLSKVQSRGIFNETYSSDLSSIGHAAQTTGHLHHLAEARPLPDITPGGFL

[5] = target: T4, Proto-oncogene tyrosine-protein kinase Src (Homo sapiens, UniProt P12931); test: Inhibition cSRC expressed in Sf9 cells after 60 mins by TR-FRET Assay
[6] = target: T1, Tyrosine-protein kinase BTK; test: Inhibition of human full-length BTK expressed in Sf9 cells using FAM-Srctide peptide as substrate preincubated for 60 mins measured after 60 mins by TR-FRET Assay
Procedure, shortened: (§1)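 The compound was pre-incubated with the kinase before the enzymatic reaction was started. IC50 values are averages of two or more determinations.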

[7] = target: T2, Tyrosine-protein kinase Lyn; test: Inhibition of LYN-A expressed in Sf9 cells preincubated for 60 mins measured after 60 mins by TR-FRET Assay; procedure, shortened: as §1
[8] = target: Tyrosine-protein kinase Lck (Homo sapiens, UniProt P06239); test: Inhibition of C-terminal His6-tagged human full-length LCK expressed in Sf9 cells preincubated for 60 mins measured after 60 mins by TR-FRET Assay
[9] = target: T4, Proto-oncogene tyrosine-protein kinase Src; test: Inhibition cSRC expressed in Sf9 cells preincubated for 60 mins measured after 60 mins by TR-FRET Assay
[10] = target: T5, Epidermal growth factor receptor (Homo sapiens, UniProt P00533); test: Inhibition of EGFR preincubated for 60 mins measured after 60 mins by TR-FRET Assay
[11] = target: T5, Epidermal growth factor receptor; test: Inhibition of EGFR after 60 mins by TR-FRET Assay
[12] = AUC (0 to infinity) in mouse at 2 mg/kg, iv; assay type: ADME, organism-based; design: time infinity, dose 2 mg/kg, route intravenous; conditions: plasma
[13] = AUC (0 to infinity) in mouse at 10 mg/kg, po; assay type: ADME, organism-based; design: time infinity, dose 10 mg/kg, route oral; conditions: plasma
[14] = Half life in mouse at 2 mg/kg, iv; assay type: ADME, organism-based; design: dose 2 mg/kg, route intravenous; conditions: in vivo
[15] = Half life in mouse at 10 mg/kg, po; assay type: ADME, organism-based; design: dose 10 mg/kg, route oral; conditions: in vivo
[16] = Clearance in mouse at 2 mg/kg, iv; assay type: ADME, organism-based; design: dose 2 mg/kg, route intravenous; conditions: in vivo
[17] = Volume of distribution at steady state in mouse at 2 mg/kg, iv; assay type: ADME, organism-based; design: dose 2 mg/kg, route intravenous; conditions: in vivo, read-out: Vdss
Procedure, shortened: (§2)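 Mouse pharmacokinetics from single dosing at 2 mg/kg iv and 10 mg/kg po. The study derived AUC, T1/2, clearance, Vss, Tmax, Cmax and oral bioavailability (%F) from the paired iv and po arms.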

[18] = Tmax in mouse at 10 mg/kg, po; assay type: ADME, organism-based; design: dose 10 mg/kg, route oral; conditions: in vivo; procedure, shortened: as §2
[19] = Cmax in mouse at 10 mg/kg, po; assay type: ADME, organism-based; design: dose 10 mg/kg, route oral; conditions: in vivo
[20] = Oral bioavailability in mouse at 10 mg/kg; assay type: ADME, organism-based; conditions: in vivo; procedure, shortened: as §2
[21] = Homo sapiens, B-cell, read-out: IC50

T1 sequence (Q06187 whole entry): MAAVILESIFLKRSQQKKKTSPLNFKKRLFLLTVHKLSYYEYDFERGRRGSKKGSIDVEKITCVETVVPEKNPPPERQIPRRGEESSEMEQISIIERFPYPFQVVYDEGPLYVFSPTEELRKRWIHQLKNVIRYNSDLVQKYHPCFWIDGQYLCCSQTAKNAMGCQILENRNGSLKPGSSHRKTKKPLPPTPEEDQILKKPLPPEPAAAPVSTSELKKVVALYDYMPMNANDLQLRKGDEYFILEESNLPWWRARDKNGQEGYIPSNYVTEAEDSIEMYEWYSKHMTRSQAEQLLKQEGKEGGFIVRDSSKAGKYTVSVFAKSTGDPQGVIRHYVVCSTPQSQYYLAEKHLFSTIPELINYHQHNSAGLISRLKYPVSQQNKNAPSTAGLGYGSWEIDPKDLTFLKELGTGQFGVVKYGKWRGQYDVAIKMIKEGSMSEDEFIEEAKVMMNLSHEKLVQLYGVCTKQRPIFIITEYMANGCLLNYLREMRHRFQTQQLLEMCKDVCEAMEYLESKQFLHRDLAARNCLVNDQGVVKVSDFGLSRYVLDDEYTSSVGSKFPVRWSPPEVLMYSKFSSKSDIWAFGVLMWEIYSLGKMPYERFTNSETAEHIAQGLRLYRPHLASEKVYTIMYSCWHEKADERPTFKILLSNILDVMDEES
T2 sequence (P07948 whole entry): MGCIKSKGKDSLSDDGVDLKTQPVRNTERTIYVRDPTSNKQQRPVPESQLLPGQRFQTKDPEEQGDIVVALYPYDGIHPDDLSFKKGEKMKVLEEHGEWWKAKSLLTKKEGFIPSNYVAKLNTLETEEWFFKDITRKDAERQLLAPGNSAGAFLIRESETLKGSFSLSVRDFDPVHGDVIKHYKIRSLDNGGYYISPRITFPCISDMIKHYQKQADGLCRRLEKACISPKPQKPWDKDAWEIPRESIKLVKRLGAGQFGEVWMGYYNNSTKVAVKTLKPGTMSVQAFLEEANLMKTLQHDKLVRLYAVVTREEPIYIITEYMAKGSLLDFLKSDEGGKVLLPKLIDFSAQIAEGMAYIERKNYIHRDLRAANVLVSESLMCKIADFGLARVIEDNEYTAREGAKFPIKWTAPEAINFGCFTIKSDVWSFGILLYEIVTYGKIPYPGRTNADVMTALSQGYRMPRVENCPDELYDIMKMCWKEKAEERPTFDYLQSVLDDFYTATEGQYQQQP
T5 sequence (P00533 whole entry): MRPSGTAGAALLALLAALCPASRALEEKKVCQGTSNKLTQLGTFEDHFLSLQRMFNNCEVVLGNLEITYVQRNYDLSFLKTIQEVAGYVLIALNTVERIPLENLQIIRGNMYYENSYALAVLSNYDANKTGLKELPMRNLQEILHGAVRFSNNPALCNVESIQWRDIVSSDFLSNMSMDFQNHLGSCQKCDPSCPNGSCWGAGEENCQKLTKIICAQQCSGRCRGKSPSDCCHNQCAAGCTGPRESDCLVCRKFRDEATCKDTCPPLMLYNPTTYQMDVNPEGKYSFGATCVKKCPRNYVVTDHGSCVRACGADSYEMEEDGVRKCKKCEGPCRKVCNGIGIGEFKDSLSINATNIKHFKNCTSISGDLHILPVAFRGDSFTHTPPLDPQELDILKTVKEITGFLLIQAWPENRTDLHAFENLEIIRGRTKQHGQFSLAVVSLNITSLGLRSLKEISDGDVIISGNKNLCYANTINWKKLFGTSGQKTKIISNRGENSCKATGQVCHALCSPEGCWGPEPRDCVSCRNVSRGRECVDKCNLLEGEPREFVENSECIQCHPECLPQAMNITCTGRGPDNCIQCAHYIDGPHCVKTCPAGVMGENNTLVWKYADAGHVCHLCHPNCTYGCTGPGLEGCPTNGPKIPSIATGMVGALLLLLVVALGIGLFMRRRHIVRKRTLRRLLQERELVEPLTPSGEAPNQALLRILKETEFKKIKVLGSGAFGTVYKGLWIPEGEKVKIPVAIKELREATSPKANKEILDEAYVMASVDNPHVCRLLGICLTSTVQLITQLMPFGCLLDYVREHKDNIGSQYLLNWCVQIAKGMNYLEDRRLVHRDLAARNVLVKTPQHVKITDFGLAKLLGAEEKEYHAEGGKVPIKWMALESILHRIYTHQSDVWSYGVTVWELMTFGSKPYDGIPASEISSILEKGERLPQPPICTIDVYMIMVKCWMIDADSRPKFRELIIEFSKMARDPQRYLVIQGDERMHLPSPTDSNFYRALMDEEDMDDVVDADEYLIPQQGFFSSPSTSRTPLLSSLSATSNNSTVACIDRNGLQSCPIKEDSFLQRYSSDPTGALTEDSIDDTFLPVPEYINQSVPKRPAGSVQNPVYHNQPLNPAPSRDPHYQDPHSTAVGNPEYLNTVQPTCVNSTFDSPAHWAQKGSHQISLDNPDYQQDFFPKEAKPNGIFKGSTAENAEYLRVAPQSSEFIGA
T4 sequence (P12931 2-536 limits assumed): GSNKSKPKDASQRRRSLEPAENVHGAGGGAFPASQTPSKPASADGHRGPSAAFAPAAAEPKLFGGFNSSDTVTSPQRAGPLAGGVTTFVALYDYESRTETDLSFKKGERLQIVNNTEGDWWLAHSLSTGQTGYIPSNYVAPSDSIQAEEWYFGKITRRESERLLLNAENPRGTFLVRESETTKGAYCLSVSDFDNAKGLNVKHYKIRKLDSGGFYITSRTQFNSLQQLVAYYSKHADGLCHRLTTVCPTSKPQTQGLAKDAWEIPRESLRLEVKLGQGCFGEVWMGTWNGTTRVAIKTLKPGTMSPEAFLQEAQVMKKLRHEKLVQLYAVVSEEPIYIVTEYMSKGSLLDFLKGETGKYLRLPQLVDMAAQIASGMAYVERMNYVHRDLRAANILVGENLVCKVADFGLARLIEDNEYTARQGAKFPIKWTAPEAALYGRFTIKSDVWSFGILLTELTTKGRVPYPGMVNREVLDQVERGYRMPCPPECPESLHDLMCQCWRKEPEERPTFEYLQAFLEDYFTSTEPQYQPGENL
Sequence of Tyrosine-protein kinase Lck (P06239 whole entry): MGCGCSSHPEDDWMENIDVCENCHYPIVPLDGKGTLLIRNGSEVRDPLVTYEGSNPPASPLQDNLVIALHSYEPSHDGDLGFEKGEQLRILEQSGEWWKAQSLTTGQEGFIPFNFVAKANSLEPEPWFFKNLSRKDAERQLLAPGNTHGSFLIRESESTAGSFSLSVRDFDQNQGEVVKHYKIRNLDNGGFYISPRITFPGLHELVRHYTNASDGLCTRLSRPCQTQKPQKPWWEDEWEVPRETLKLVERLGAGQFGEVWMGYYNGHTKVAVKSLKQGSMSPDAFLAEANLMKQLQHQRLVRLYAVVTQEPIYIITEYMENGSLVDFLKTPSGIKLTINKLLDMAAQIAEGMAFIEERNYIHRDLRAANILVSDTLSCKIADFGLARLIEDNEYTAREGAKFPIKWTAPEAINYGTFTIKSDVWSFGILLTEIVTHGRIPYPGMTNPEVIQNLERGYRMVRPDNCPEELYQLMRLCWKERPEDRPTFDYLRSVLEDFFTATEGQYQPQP

| Compound | IC50 [1] [nM] | IC50 [2] [nM] | IC50 [3, 21] [nM] | other results |
| --- | --- | --- | --- | --- |
| CNc1ccc2nc(Nc3cc(F)ccc3C)c3cncn3c2c1 | 72 | 40 | – | – |
| COc1cc2nc(Nc3ccccc3C)c3cncn3c2cc1N(CC1CC1)C(=O)/C=C/CN(C)C | 45.3 | 1980 | 43.1 | – |
| COc1cc2nc(Nc3ccccc3C)c3cncn3c2cc1NC(=O)C#CCN1CCCCC1 | 0.847 | 21.3 | – | – |
| Cc1cc(Cl)ccc1Nc1nc2ccc(N(C)C(=O)/C=C/CN(C)C)cc2n2cncc12 | 7.56 | 378 | 4.12 | – |
| CN(C)C/C=C/C(=O)N(C)c1ccc2nc(Cl)c3cncn3c2c1 | 4290 | > 50000 | – | IC50 ([3]; b cell): Not Active |
| Cc1cc(F)ccc1Nc1nc2ccc(N(C)C(=O)/C=C/CN(C)C)cc2n2cncc12 | 2.96 | 716 | 2 | – |
| Clc1cc2c(cc1Cl)Oc1cc(Cl)c(Cl)cc1O2 [2,3,7,8-TETRACHLORODIBENZO-P-DIOXIN] | – | – | – | EC50 [4]: 0.03 nM |
| Cc1ccccc1Nc1nc2ccc(N(C)C(=O)/C=C/CN(C)C)cc2n2cncc12 | 3.99 | 623 | 3.17 | – |
| Cc1cc(F)ccc1Oc1nc2cc(F)c(N(C)C(=O)/C=C/CN(C)C)cc2n2cncc12 | 9.53 | 10400 | 32.3 | – |
| C=C(CN1CCOCC1)C(=O)Nc1cc2c(cc1OC)nc(Nc1ccccc1C)c1cncn12 | 2.52 | 297 | – | – |
| CNc1ccc2nc(Oc3ccc(F)cc3C)c3cncn3c2c1 | 1220 | 560 | – | – |
| CN(C)C/C=C/C(=O)N(C)c1cc2c(cc1F)nc(Nc1ccccc1Cl)c1cncn12 | 1.82 | 2130 | 6.75 | – |
| Cc1c(F)cccc1Nc1nc2ccc(N(C)C(=O)/C=C/CN(C)C)cc2n2cncc12 | 1.89 | 327 | 3.17 | – |
| Cc1cc(O)ccc1Nc1nc2ccc(N(C)C(=O)/C=C/CN(C)C)cc2n2cncc12 | 12.2 | 350 | 1.02 | – |
| Cc1cccc(Cl)c1Nc1nc2ccc(N(C)C(=O)/C=C/CN(C)C)cc2n2cncc12 | 10.3 | 44.4 | – | IC50 ([3]; b cell): Not Active |
| Cc1ccccc1Nc1nc2cc(Cl)c(N(C)C(=O)/C=C/CN(C)C)cc2n2cncc12 | 4.83 | 1300 | 2.17 | – |
| Cc1cccc(O)c1Nc1nc2ccc(N(C)C(=O)/C=C/CN(C)C)cc2n2cncc12 | 10.4 | 167 | 44.9 | – |
| Cc1cc(F)ccc1Oc1nc2ccc(N(C)C(=O)/C=C/CN(C)C)cc2n2cncc12 | 6.58 | 3730 | 228 | EC50 [4]: > 10000 nM |
| Cc1ccc(F)cc1Nc1nc2cc(Cl)c(N(C)C(=O)/C=C/CN(C)C)cc2n2cncc12 | 3.98 | 3390 | 5.84 | EC50 [4]: > 10000 nM; IC50 [5]: 1620 nM; IC50 [6]: 2.6 nM; IC50 [7]: 3020 nM; IC50 [8]: 2790 nM; IC50 [9]: 410 nM; IC50 [10]: 3.35 nM; IC50 [11]: 68 nM; AUC(0-inf) [12]: 1120 ng·h/mL; AUC(0-inf) [13]: 3620 ng·h/mL; half-life [14]: 2.2 h; half-life [15]: 2.7 h; clearance [16]: 26.6 mL/min/kg; Vd [17]: 4.51 L/kg; Tmax [18]: 3 h; Cmax [19]: 454 ng/mL; bioavailability [20]: 58% |

| Compound | IC50 [1] [nM] | IC50 [2] [nM] | IC50 [3, 21] [nM] | other results |
| --- | --- | --- | --- | --- |
| Cc1cc(F)ccc1Nc1nc2cc(Cl)c(N(C)C(=O)/C=C/CN(C)C)cc2n2cncc12 | 9.53 | 1590 | 2.41 | – |
| CCN(C(=O)/C=C/CN(C)C)c1cc2c(cc1OC)nc(Nc1ccccc1C)c1cncn12 | 19.1 | 533 | 16.1 | – |
| Cc1ccc(Cl)cc1Nc1nc2ccc(N(C)C(=O)/C=C/CN(C)C)cc2n2cncc12 | 13.2 | 1670 | 53.7 | – |
| Cc1ccc(NC(=O)c2cccc(C(F)(F)F)c2)cc1Nc1nc2ccc(N(C)C(=O)/C=C/CN(C)C)cc2n2cncc12 | 16.8 | 1.55 | – | IC50 ([3]; b cell): Not Active |
| COc1cc2nc(Nc3ccccc3C)c3cncn3c2cc1NC(=O)/C=C/CN(C)C | 0.884 | 10.9 | – | IC50 ([3]; b cell): Not Active |
| Cc1cc(F)ccc1Nc1nc2cc(F)c(N(C)C(=O)/C=C/CN(C)C)cc2n2cncc12 | 5.35 | 3450 | 8.08 | – |
| Cc1c(O)cccc1Nc1nc2ccc(N(C)C(=O)/C=C/CN(C)C)cc2n2cncc12 | 76.5 | 490 | – | IC50 ([3]; b cell): Not Active |
| Cc1c(Cl)cccc1Nc1nc2ccc(N(C)C(=O)/C=C/CN(C)C)cc2n2cncc12 | 60.6 | 2320 | – | IC50 ([3]; b cell): Not Active |
| COc1cc2nc(Nc3ccccc3C)c3cncn3c2cc1NC(=O)C#CCN1CCOCC1 | 0.847 | 46.6 | – | – |
| Cc1ccc(F)cc1Nc1nc2ccc(N(C)C(=O)/C=C/CN(C)C)cc2n2cncc12 | 3.33 | 1420 | 4.88 | EC50 [4]: > 10000 nM |
| Cc1ccccc1Oc1nc2cc(F)c(N(C)C(=O)/C=C/CN(C)C)cc2n2cncc12 | 5.51 | 6020 | 17.4 | – |
| Cc1ccc(F)cc1Oc1nc2cc(F)c(N(C)C(=O)/C=C/CN(C)C)cc2n2cncc12 | 13 | 7400 | 144 | – |
| CN(C)C/C=C/C(=O)N(C)c1cc2c(cc1Cl)nc(Nc1ccccc1Cl)c1cncn12 | 5.03 | 2000 | 4.4 | – |
| Cc1ccccc1Sc1nc2ccc(N(C)C(=O)/C=C/CN(C)C)cc2n2cncc12 | 283 | 19600 | 651 | – |
| Cc1ccc(F)cc1Nc1nc2cc(F)c(N(C)C(=O)/C=C/CN(C)C)cc2n2cncc12 | 6.76 | 3080 | 23.5 | – |
| CNc1cc2c(cc1F)nc(Nc1ccccc1C)c1cncn12 | 40 | 19 | – | – |
| CNc1cc2c(cc1F)nc(Oc1ccccc1C)c1cncn12 | 670 | 130 | – | – |
| Cc1ccc(O)cc1Nc1nc2ccc(N(C)C(=O)/C=C/CN(C)C)cc2n2cncc12 | 1.55 | 10.9 | 2.56 | – |
